Format in all cases: functional
In one test the test system is Aspergillus fumigatus. Kind of test: Minimal inhibitory concentration against Aspergillus fumigatus. The gist of the method:
(§1)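 Microtiter broth dilution MIC assay. Strains: S. aureus, S. faecalis, E. coli, P. vulgaris and C. albicans were wild-type clinical isolates; S. cerevisiae ATCC 7752, A. fumigatus ATCC 28212, A. niger ATCC 16404 and M. mucedo ATCC 7941.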

In the next test the test system is Aspergillus niger. Kind of test: Minimal inhibitory concentration against Aspergillus niger. In short, it runs like this:
as §1

In the next test the test system is Saccharomyces cerevisiae. In words: Minimal inhibitory concentration against Saccharomyces cerevisiae. In short, it runs like this: as §1
A further test relates to Staphylococcus aureus. In words: Minimal inhibitory concentration against Staphylococcus aureus. In short, it runs like this:
as §1

The next test deals with Escherichia coli. Kind of test: Minimal inhibitory concentration against Escherichia coli. In short, it runs like this: as §1
For another test, the system named is Proteus vulgaris. Kind of test: Minimal inhibitory concentration against Proteus vulgaris. In short, it runs like this:
as §1

A further test relates to Candida albicans. In words: Minimal inhibitory concentration against Candida albicans. In short, it runs like this:
as §1

In the next test the test system is Mucor mucedo. Kind of test: Minimal inhibitory concentration against Mucor mucedo. In short, it runs like this:
as §1

The test system of another test is Enterococcus faecalis. Kind of test: Minimal inhibitory concentration against Streptococcus faecalis. In short, it runs like this: as §1

In ChEMBL document CHEMBL1131640, “L-carnitine esters as "soft", broad-spectrum antimicrobial amphiphiles” (J Med Chem, 1998) one finds MIC data, which are given here for seven compounds.

In the case of `CCCCCC(CCCCC)OC(=O)C[C@H](C[N+](C)(C)C)OC(=O)CC(C)C.[Cl-]`, the MIC (in general, the smallest concentration in the dilution series that meets the test's criterion for growth inhibition) in the test with Aspergillus fumigatus is more than 100 µg/mL; in the test with Aspergillus niger, 50 µg/mL; against Saccharomyces cerevisiae, 12.5 µg/mL; against Staphylococcus aureus it was 12.5 µg/mL; in the test with Escherichia coli, 100 µg/mL; in the test on Proteus vulgaris it was more than 100 µg/mL. In addition, the values for the minimal inhibitory concentration (MIC) against Candida albicans, with Mucor mucedo and in the test with Enterococcus faecalis were 25 µg/mL, 100 µg/mL and 3.12 µg/mL, respectively.

As to `CCCCCCCCCCCCCCCCCC(=O)O[C@H](CC(=O)O)C[N+](C)(C)C.[Cl-]`, the MIC against Aspergillus fumigatus, with Aspergillus niger, against Saccharomyces cerevisiae, in the test with Staphylococcus aureus, in the test on Escherichia coli and against Proteus vulgaris was more than 100 µg/mL each time. In addition, the MIC in the test on Candida albicans is more than 100 µg/mL; with Mucor mucedo, more than 100 µg/mL; against Enterococcus faecalis, 25 µg/mL.

`CCCCCCCCCCCC(=O)O[C@H](CC(=O)OCCOc1ccccc1)C[N+](C)(C)C.[Cl-]`: the minimal inhibitory concentration (MIC) in the test on Aspergillus fumigatus was determined as 12.5 µg/mL; against Aspergillus niger, 12.5 µg/mL; against Saccharomyces cerevisiae it was 3.12 µg/mL; with Staphylococcus aureus, 6.25 µg/mL; in the test with Escherichia coli, 50 µg/mL; against Proteus vulgaris, 100 µg/mL. Also, the MIC against Candida albicans was determined as 3.12 µg/mL; in the test with Mucor mucedo, 25 µg/mL; against Enterococcus faecalis, 3.12 µg/mL.

On to `CCCCCCCCCCC(=O)O[C@H](CC(=O)OCCOc1ccccc1)C[N+](C)(C)C.[Cl-]`, for which the MIC with Aspergillus fumigatus was found to be 25 µg/mL; with Aspergillus niger, 25 µg/mL; with Saccharomyces cerevisiae, 12.5 µg/mL; with Staphylococcus aureus, 6.25 µg/mL; with Escherichia coli it was 25 µg/mL; against Proteus vulgaris, 50 µg/mL. In addition, the MIC was determined as 3.12 µg/mL against Candida albicans, 50 µg/mL against Mucor mucedo and 3.12 µg/mL in the test with Enterococcus faecalis.

In the case of `CCCCCCCCCCCCCOC(=O)C[C@H](C[N+](C)(C)C)OC(=O)CCCCCCCCCC.[Cl-]`, the minimum inhibitory concentration (MIC) against Aspergillus fumigatus was more than 100 µg/mL; in the test on Aspergillus niger, 100 µg/mL; against Saccharomyces cerevisiae it was 25 µg/mL; in the test with Staphylococcus aureus, 50 µg/mL; against Escherichia coli, more than 100 µg/mL; against Proteus vulgaris it was more than 100 µg/mL. In addition, the MIC stood at 25 µg/mL in the test on Candida albicans, 50 µg/mL in the test with Mucor mucedo and 25 µg/mL against Enterococcus faecalis.

As to `C=CCCCCCCCCCOC(=O)C[C@H](C[N+](C)(C)C)OC(=O)CC(C)C.[Cl-]`, the MIC turned out to be 12.5 µg/mL in the test with Aspergillus fumigatus; 6.25 µg/mL against Aspergillus niger; 6.25 µg/mL against Saccharomyces cerevisiae; 12.5 µg/mL with Staphylococcus aureus; 25 µg/mL against Escherichia coli; 50 µg/mL in the test on Proteus vulgaris. The MIC against Candida albicans is 6.25 µg/mL; against Mucor mucedo, 12.5 µg/mL; in the test with Enterococcus faecalis, 3.12 µg/mL.

As to `CCCCCCCCCCC(=O)O[C@H](CC(=O)OCCC(F)(F)C(F)(F)C(F)(F)C(F)(F)C(F)(F)C(F)(F)C(F)(F)C(F)(F)F)C[N+](C)(C)C.[Cl-]`, the MIC against Aspergillus fumigatus, in the test on Aspergillus niger, against Saccharomyces cerevisiae, against Staphylococcus aureus, in the test with Escherichia coli and with Proteus vulgaris was more than 100 µg/mL in each case. In addition, the minimum inhibitory concentration (MIC) against Candida albicans, with Mucor mucedo and in the test with Enterococcus faecalis was more than 100 µg/mL in each case.
